The record followed here is ChEMBL document CHEMBL1148421, “Novel 3,5-diaryl pyrazolines and pyrazole as low-density lipoprotein (LDL) oxidation inhibitor” (Bioorg Med Chem Lett, 2004).

Holding throughout (assay type): functional
The species named for assay [1] is Homo sapiens. Nature of the assay: Antioxidant effect on the Cu2+-mediated oxidation andapoB-100 fragmentation in LDL after incubation with 10 uM of compound. Put shortly:
(§1)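 LDL (240 µg/mL in PBS) incubated 12 h at 37 °C with 5 µM CuSO4, with or without compound. About 2.0 µg LDL protein run on 4% SDS-PAGE and stained with Coomassie Brilliant Blue R250. ApoB-100 band quantified by densitometry as peak area (absorbance units per mm). Also reported as percent remaining apoB-100 relative to intact apoB-100 of native LDL incubated without CuSO4.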

Assay [2] is filed under the species Homo sapiens. In words: Antioxidant effect on the Cu2+-mediated oxidation andapoB-100 fragmentation in LDL after incubation with 20 uM of compound. The method, boiled down: as §1
The species named for assay [3] is Homo sapiens. Nature of the assay: Antioxidant effect on the Cu2+-mediated oxidation andapoB-100 fragmentation in LDL after incubation with 5 uM of compound. Put shortly: as §1
Assay [4] in a line: In vitro ability to protect human LDL against Cu2+-induced peroxidation. (concentration inhibiting 50% of the Cu2+ induced lipid peroxidation). Put shortly: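 Human LDL (120 µg/mL) oxidized with 10 µM CuSO4 as initiator for 4 h in the presence of compound. Lipid peroxidation read out as TBARS. IC50 is the concentration inhibiting TBARS formation by 50%.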
The species named for assay [5] is Homo sapiens. Nature of the assay: Antioxidant effect on the Cu2+-mediated oxidation and apoB-100 fragmentation in LDL after incubation with 10 uM of compound. The method, boiled down:
as §1

Assay [6] is filed under the species Homo sapiens. In words: Antioxidant effect on the Cu2+-mediated oxidation and apoB-100 fragmentation in LDL after incubation with 5 uM of compound. Put shortly:
as §1

Assay [7] is filed under the species Homo sapiens. Nature of the assay: Antioxidant effect on the Cu2+-mediated oxidation and apoB-100 fragmentation in LDL after incubation with 20 uM of compound. The method, boiled down: as §1

Molecules are shown by their SMILES.

By IC50 is commonly meant the concentration needed to halve the response being measured.

`CC(C)(C)c1cc(C2=NNC(c3cc(C(C)(C)C)c(O)c(C(C)(C)C)c3)C2)cc(C(C)(C)C)c1O` (stereo not drawn): the Area in assay [1] came to 9.26 AU mm-1; in assay [2], 9.97 AU mm-1; in assay [3], 5.63 AU mm-1. Also, it took 100 nM to reach half-maximal inhibition in assay [4] (IC50).

Take `CC(C)(C)c1cc(C2=NNC(c3cc(F)c(O)c(F)c3)C2)cc(C(C)(C)C)c1O` (stereo not drawn): the IC50 in assay [4] is 200 nM.

Regarding `CC(C)(C)c1cc(C2=NNC(c3ccc(O)c([N+](=O)[O-])c3)C2)cc(C(C)(C)C)c1O` (stereo not drawn), the IC50 in assay [4] was 300 nM. Against the preceding compound, the IC50 is about 1.5-fold higher.

`Cc1cc(C2CC(c3cc(C(C)(C)C)c(O)c(C(C)(C)C)c3)=NN2)cc(C)c1O` (stereo not drawn) came in with an IC50 in assay [4] of 200 nM.

`CC(C)(C)c1cc(C2=NNC(c3ccc(O)cc3)C2)cc(C(C)(C)C)c1O` (stereo not drawn) had an IC50 in assay [4] of 200 nM.

Compound `CC(C)(C)c1cc(-c2cc(-c3cc(C(C)(C)C)c(O)c(C(C)(C)C)c3)[nH]n2)cc(C(C)(C)C)c1O` returned an IC50 in assay [4] of 700 nM.

Consider `CC(C)(Sc1cc(C(C)(C)C)c(O)c(C(C)(C)C)c1)Sc1cc(C(C)(C)C)c(O)c(C(C)(C)C)c1` [PROBUCOL], for which the results for the Area in assay [5], in assay [6] and in assay [7] were 4.73 AU mm-1, 0 AU mm-1 and 9.22 AU mm-1, respectively. The same compound came in with an IC50 in assay [4] of 600 nM.

Take `COc1cc(C2CC(c3cc(C(C)(C)C)c(O)c(C(C)(C)C)c3)=NN2)ccc1O` (stereo not drawn): in assay [4], the IC50 was found to be 200 nM.

`CC(C)(C)c1cc(C2=NNC(c3cc(-c4ccccc4)c(O)c(-c4ccccc4)c3)C2)cc(C(C)(C)C)c1O` (stereo not drawn) returned an IC50 in assay [4] of 600 nM.

For the compound `CC(C)c1cc(C2CC(c3cc(C(C)(C)C)c(O)c(C(C)(C)C)c3)=NN2)cc(C(C)C)c1O` (stereo not drawn), the IC50 in assay [4] was found to be 700 nM. The IC50 values of the last two compounds are within 1.5-fold of each other.

On to `Cc1cc(C2CC(c3cc(C(C)(C)C)c(O)c(C(C)(C)C)c3)=NN2)c(C)c(C)c1O` (stereo not drawn), for which, in assay [4], the IC50 worked out at 600 nM.

As to `CC(C)(C)c1cc(C2=NNC(c3ccc(O)c(O)c3)C2)cc(C(C)(C)C)c1O` (stereo not drawn), in assay [4], inhibition was half-maximal at 300 nM (IC50).
